Assay [1] concerns the target NAD(P)H dehydrogenase [quinone] 1 (Mus musculus) (UniProt Q64669). Briefly: Induction of QR1 activity in mouse Hepa-1c1c7 cells assessed as induction ratio at 50 uM after 48 hrs by MTT assay relative to control. The assay is classed as cell-based. In outline: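 QR1 induction is reported as the induction ratio, meaning activity relative to control, measured at a test concentration of 50 μM.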
Background: Tetrazolium assays rely on reduction of a dye to a coloured formazan, in cell work by metabolically active cells.

In assay [2] the target is T1, Aromatase (Homo sapiens, UniProt P11511).
T1 sequence (P11511 whole entry): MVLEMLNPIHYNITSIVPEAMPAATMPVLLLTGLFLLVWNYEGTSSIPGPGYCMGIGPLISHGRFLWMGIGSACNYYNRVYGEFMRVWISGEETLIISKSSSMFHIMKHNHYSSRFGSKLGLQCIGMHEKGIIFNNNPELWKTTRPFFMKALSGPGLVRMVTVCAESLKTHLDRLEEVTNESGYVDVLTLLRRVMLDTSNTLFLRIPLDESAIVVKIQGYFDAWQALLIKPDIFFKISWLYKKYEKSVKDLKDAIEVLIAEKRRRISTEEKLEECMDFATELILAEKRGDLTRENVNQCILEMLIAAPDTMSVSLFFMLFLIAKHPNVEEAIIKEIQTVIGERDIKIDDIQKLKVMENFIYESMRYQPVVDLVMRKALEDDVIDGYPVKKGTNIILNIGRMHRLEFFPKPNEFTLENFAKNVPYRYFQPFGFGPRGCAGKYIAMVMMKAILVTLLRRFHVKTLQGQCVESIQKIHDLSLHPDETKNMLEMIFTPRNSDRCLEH
Briefly: Inhibition of CYP19A1 (unknown origin) at 50 uM preincubated with NADPH followed by DBF substrate addition after 30 mins by fluorescence based assay relative to control. A digest of the protocol: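 Aromatase inhibition was screened at 50 μM test concentration. Activity is expressed as percent inhibition relative to vehicle-treated controls.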

Assay [3] has as its target T1, Aromatase. Description: Inhibition of CYP19A1 (unknown origin) preincubated with NADPH followed by DBF substrate addition after 30 mins by fluorescence based assay.
Assay [4] addresses NAD(P)H dehydrogenase [quinone] 1 (Mus musculus) (UniProt Q64669). Description: Induction of QR1 activity in mouse Hepa-1c1c7 cells assessed as drug concentration required to double enzyme activity after 48 hrs by MTT assay. It counts as cell-based. A digest of the protocol: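 CD is the concentration that doubles QR1 activity. It was determined only for compounds whose induction ratio at 50 μM exceeded 2.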

Broadly, the inhibition is the relative decrease from the control value, in per cent. As a reminder, the IC50 is the concentration that inhibits the measured activity by half. Low readings indicate higher potency, high ones lower potency.

NAD(P)H dehydrogenase [quinone] 1 (Mus musculus), sequence (Q64669 whole entry): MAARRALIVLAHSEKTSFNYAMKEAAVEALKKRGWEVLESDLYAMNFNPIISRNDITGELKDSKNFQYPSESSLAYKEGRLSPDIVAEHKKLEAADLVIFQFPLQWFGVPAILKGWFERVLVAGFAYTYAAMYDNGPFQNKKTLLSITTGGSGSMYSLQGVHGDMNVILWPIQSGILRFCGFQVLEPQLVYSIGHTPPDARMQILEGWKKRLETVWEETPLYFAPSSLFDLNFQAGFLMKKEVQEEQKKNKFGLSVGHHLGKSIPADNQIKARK

In the case of `Fc1cc(F)cc(-c2cc3ccccc3[nH]2)c1`, in assay [1], the Ratio stood at 0.58. This molecule also showed an inhibition at 50 µM at Aromatase [2] of 11%.
Regarding `C#CCn1c(-c2ccccc2)cc2ccccc21`, the Ratio in assay [1] was found to be 0.87. The molecule also displayed an inhibition at 50 µM on Aromatase [2] of 26.3%.
Take `c1cncc(-c2cc3ccccc3[nH]2)c1`: the Ratio in assay [1] came out at 1.14. This molecule also had an IC50 on Aromatase [3] of 3.05 µM. The molecule further came in with an inhibition at 50 µM against Aromatase [2] of 81.5%.
`CN(C)c1ccc(-c2cc3ccccc3[nH]2)cc1`: the Ratio in assay [1] amounted to 1.21. The molecule further gave an inhibition at 50 µM at Aromatase [2] of 0%.
Take `Cc1ccccc1-c1cc2ccccc2[nH]1`: the Ratio in assay [1] is 0.54. The molecule further yielded an inhibition at 50 µM against Aromatase [2] of 27.1%.
Turning to `Brc1ccc(-c2cc3ccccc3[nH]2)cc1`, the Ratio in assay [1] was found to be 2.8. Also, in assay [4], the CD was 5.1 µM. At Aromatase [2], this molecule had an inhibition at 50 µM of 4.8%.
Regarding `Cn1c(-c2ccccc2)cc2ccccc21`, the Ratio in assay [1] was found to be 0.5. Also, the inhibition at 50 µM on Aromatase [2] amounted to 0%.
In the case of `Nc1ccc2[nH]c(-c3ccccc3)cc2c1`, the Ratio in assay [1] came out at 0.72. At Aromatase [2], at 50 µM the inhibition was 41.4%.
As for `c1ccc2[nH]c(-c3ccsc3)cc2c1`, the Ratio in assay [1] was 0.67. The molecule also came in with an inhibition at 50 µM at Aromatase [2] of 22%.
For the molecule `c1ccc(-c2cc3ccccc3[nH]2)cc1` [2-PHENYL-1H-INDOLE], at Aromatase [2], the inhibition at 50 µM worked out at 27.8%.
As to `Clc1ccc(-c2cc3ccccc3[nH]2)cc1`, the CD in assay [4] came out at 2.75 µM. In addition, the inhibition at 50 µM against Aromatase [2] stood at 15.8%.
As for `Cc1ccccc1-c1cc2cc([N+](=O)[O-])ccc2[nH]1`, the Ratio in assay [1] turned out to be 0.78. This molecule also came in with an IC50 against Aromatase [3] of 6.87 µM. For the same molecule, at Aromatase [2], the inhibition at 50 µM is 71.5%.
`Clc1ccc2cc(-c3ccccc3)[nH]c2c1`: the Ratio in assay [1] amounted to 4.25. Further, the CD in assay [4] is 6.8 µM. The molecule further gave an inhibition at 50 µM on Aromatase [2] of 13.6%.
Consider `Nc1ccc2[nH]c(-c3ccc(Cl)c(Cl)c3)cc2c1`, for which the Ratio in assay [1] turned out to be 4.9. In assay [4], the CD was found to be 10.3 µM. Besides, 50 µM produced 21.4% inhibition against Aromatase [2].
For the molecule `COCn1c(-c2ccccc2)cc2ccccc21`, in assay [1], the Ratio was 1.9. At Aromatase [2], this molecule showed an inhibition at 50 µM of 20.2%.
The like results for `c1ccc(C2Cc3ccccc3N2)cc1` (stereo not drawn) were, in that order, 1.8 and 49%.
Turning to `Cn1c(-c2ccccc2)cc2cc([N+](=O)[O-])ccc21`, in assay [1], the Ratio stood at 0.89. This molecule had a concentration for half-maximal inhibition (IC50) against Aromatase [3] of 3.88 µM. For the same molecule, at Aromatase [2], testing at 50 µM gave an inhibition of 77%.
For `Fc1ccc(-c2cc3ccccc3[nH]2)cc1`, the Ratio in assay [1] worked out at 2.73. Moreover, the CD in assay [4] was determined as 17.8 µM. Also, on Aromatase [2], at 50 µM the inhibition was 21.8%.
For the molecule `O=[N+]([O-])c1ccc2[nH]c(-c3cccnc3)cc2c1`, the Ratio in assay [1] came to 1.7. Further, on Aromatase [2], the inhibition at 50 µM came out at 27.9%.
For the molecule `FC(F)(F)Oc1ccc(-c2cc3ccccc3[nH]2)cc1`, the Ratio in assay [1] turned out to be 2.48. Besides, the CD in assay [4] worked out at 29.1 µM. Further, the inhibition at 50 µM at Aromatase [2] worked out at 1.86%.
For the molecule `Cn1c(-c2ccc(Cl)c(Cl)c2)cc2ccccc21`, the Ratio in assay [1] was determined as 4.4. The CD in assay [4] was 2.1 µM. On Aromatase [2], this molecule registered an inhibition at 50 µM of 20%.
`C(=N\OCc1ccccc1)/c1c(-c2ccccc2)[nH]c2ccccc12`: the Ratio in assay [1] turned out to be 0.5. Moreover, the inhibition at 50 µM against Aromatase [2] came to 23.2%.
Consider `N#Cc1ccc2[nH]c(-c3ccccc3)cc2c1`, for which the Ratio in assay [1] was 1.06. On Aromatase [3], the IC50 was determined as 3.34 µM. Moreover, 50 µM produced 82.3% inhibition against Aromatase [2].
For the molecule `Nc1ccccc1C#Cc1cc(F)cc(F)c1`, the Ratio in assay [1] came out at 1.48. This molecule yielded an inhibition at 50 µM against Aromatase [2] of 9.27%.
As to `Clc1ccccc1-c1cc2ccccc2[nH]1`, in assay [1], the Ratio was 1.4. Moreover, 50 µM produced 21.5% inhibition against Aromatase [2].
Regarding `Cc1ccc(-c2cc3ccccc3[nH]2)cc1`, the Ratio in assay [1] worked out at 5.2. In assay [4], the CD is 6.4 µM. The molecule further returned an inhibition at 50 µM against Aromatase [2] of 9.33%.
With `Clc1ccc(-c2cc3ccccc3[nH]2)cc1Cl`, the Ratio in assay [1] amounted to 0.57. The molecule also returned an inhibition at 50 µM against Aromatase [2] of 22.6%.
Regarding `COc1ccc2ccc(-c3cc4ccccc4[nH]3)cc2c1`, in assay [1], the Ratio turned out to be 0.74. On Aromatase [2], this molecule gave an inhibition at 50 µM of 0.07%.
As for `COc1ccc(-c2cc3ccccc3[nH]2)cc1`, in assay [1], the Ratio was determined as 1.56. The molecule further had an inhibition at 50 µM against Aromatase [2] of 0%.
For `N#Cc1ccc2[nH]c(-c3cccnc3)cc2c1`, the Ratio in assay [1] was 2.1. Besides, the CD in assay [4] is 31.2 µM. Further, 11.5 µM corresponded to half-maximal inhibition on Aromatase [3] (IC50). Besides, the inhibition at 50 µM at Aromatase [2] was 93.7%.
As to `COc1cccc(-c2cc3ccccc3[nH]2)c1`, the Ratio in assay [1] was 1.3. This molecule also displayed an inhibition at 50 µM against Aromatase [2] of 48.4%.
Consider `CO/N=C/c1c(-c2ccccc2)[nH]c2ccccc12`, for which the Ratio in assay [1] came to 1.3. This molecule came in with an inhibition at 50 µM against Aromatase [2] of 24.7%.
In the case of `Clc1cccc(-c2cc3ccccc3[nH]2)c1`, the Ratio in assay [1] is 5.2. The CD in assay [4] was 2.17 µM. Moreover, the inhibition at 50 µM against Aromatase [2] came out at 24.1%.
Turning to `CCCCCc1ccc(-c2cc3ccccc3[nH]2)cc1`, the Ratio in assay [1] is 0.78. The molecule further showed an inhibition at 50 µM at Aromatase [2] of 0%.
For `O=[N+]([O-])c1ccc2[nH]c(-c3ccccc3)cc2c1`, the Ratio in assay [1] worked out at 3.92. Further, in assay [4], the CD was found to be 5.76 µM. Moreover, on Aromatase [3], half-maximal inhibition (IC50) was put at 9 µM. The molecule further gave an inhibition at 50 µM on Aromatase [2] of 77.7%.
Take `CC(C)(C)OC(=O)n1c(-c2ccccc2)cc2ccccc21`: in assay [1], the Ratio came out at 1. In addition, testing at 50 µM on Aromatase [2] gave an inhibition of 11.9%.
Turning to `c1ccc(Cn2c(-c3ccccc3)cc3ccccc32)cc1`, in assay [1], the Ratio worked out at 0.37. Testing at 50 µM against Aromatase [2] gave an inhibition of 0%.
As for `COc1cc(OC)cc(-c2cc3ccccc3[nH]2)c1`, the Ratio in assay [1] was found to be 3.75. Also, in assay [4], the CD turned out to be 1.12 µM. For the same molecule, the inhibition at 50 µM on Aromatase [2] is 9.18%.
`c1ccc(-c2nc3ccccc3[nH]2)cc1` displayed an inhibition at 50 µM against Aromatase [2] of 7.64%.
Take `Clc1ccc2[nH]c(-c3ccccc3)cc2c1`: the Ratio in assay [1] stood at 5.1. For the same molecule, the CD in assay [4] was determined as 5.5 µM. This molecule also returned an IC50 at Aromatase [3] of 22.8 µM. On Aromatase [2], this molecule gave an inhibition at 50 µM of 70.5%.
As for `O=[N+]([O-])c1ccc2[nH]c(-c3ccc(Cl)c(Cl)c3)cc2c1`, in assay [1], the Ratio turned out to be 1.07. Besides, testing at 50 µM against Aromatase [2] gave an inhibition of 7.59%.
Take `O/N=C/c1c(-c2ccccc2)[nH]c2ccccc12`: the Ratio in assay [1] turned out to be 3.1. Moreover, in assay [4], the CD was determined as 11.7 µM. Besides, the inhibition at 50 µM against Aromatase [2] worked out at 40.4%.
Consider `Nc1ccc(-c2cc3ccccc3[nH]2)cc1`, for which, in assay [1], the Ratio was found to be 0.56. In addition, at Aromatase [2], the inhibition at 50 µM came out at 46.2%.
As to `Brc1ccc2[nH]c(-c3ccccc3)cc2c1`, in assay [1], the Ratio turned out to be 5.5. The CD in assay [4] amounted to 6.76 µM. Moreover, it took 39.7 µM to reach half-maximal inhibition against Aromatase [3] (IC50). The molecule also yielded an inhibition at 50 µM on Aromatase [2] of 58.1%.
As to `Nc1cccc(-c2cc3ccccc3[nH]2)c1`, the Ratio in assay [1] came to 2.7. Moreover, in assay [4], the CD is 18.4 µM. The molecule further showed an inhibition at 50 µM against Aromatase [2] of 26.7%.
The like results for `Cn1c(-c2ccc(Cl)c(Cl)c2)cc2cc(N)ccc21` were, in that order, 2.14, 46.7 µM and 42%.
For the molecule `Cc1ccc2cc(-c3ccccc3)[nH]c2c1`, the Ratio in assay [1] was 1. Moreover, at 50 µM the inhibition against Aromatase [2] was 32.4%.
Turning to `Cn1c(-c2ccc(Cl)c(Cl)c2)cc2cc([N+](=O)[O-])ccc21`, the Ratio in assay [1] was determined as 1.56. In addition, the inhibition at 50 µM on Aromatase [2] was 34%.

(Values after ChEMBL document CHEMBL4184169, “Structure-activity relationships and docking studies of synthetic 2-arylindole derivatives determined with aromatase and quinone reductase 1” (Bioorg Med Chem Lett, 2017).)
